Data reported in ChEMBL document CHEMBL2331506, “Design, synthesis, antiviral and cytostatic evaluation of novel isoxazolidine nucleotide analogues with a carbamoyl linker” (Bioorg Med Chem, 2013).
Activity calls are given as the source filed them. How the calls were made is not given here.

Key:
[1] = tested on: Human respirovirus 3; assay: Antiviral activity against Parainfluenza virus 3 infected in african green monkey Vero cells assessed as reduction of virus-induced cytopathogenicity at 250 uM; assay type: functional, organism-based
Procedure, shortened: (§1)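 Confluent monolayers (HEL fibroblasts, Vero, or HeLa cells as listed) were infected with 100 CCID50 of virus in the presence of varying compound concentrations. Virus-induced cytopathicity or plaque formation was scored once cytopathicity was complete in untreated infected controls. EC50 was taken as the concentration reducing cytopathogenicity or plaque formation by 50%.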

[2] = tested on: Human immunodeficiency virus 1; assay: Antiviral activity against Human immunodeficiency virus 1 3B infected in human CEM cells assessed as reduction of virus-induced giant cell formation at 250 uM after 4 to 5 days; assay type: functional, organism-based; details: CCRF-CEM
Procedure, shortened: (§2)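 CEM cells at 3 × 10^5 cells/mL were infected with HIV at 100 CCID50 per mL in the presence of compound dilutions. They were held 4–5 days at 37 °C in humidified CO2. Syncytium (giant cell) formation was scored microscopically, and EC50 was taken as the concentration inhibiting giant cell formation by 50%.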

[3] = tested on: Influenza A virus; assay: Antiviral activity against Influenza A virus H1N1 infected in dog MDCK cells assessed as reduction of virus-induced cytopathogenicity at 250 uM; assay type: functional, organism-based
Procedure, shortened: (§3)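 Confluent cell monolayers were infected with 100 CCID50 of virus while exposed to varying compound concentrations. Cytopathicity was scored once it was complete in untreated infected controls. EC50 was taken as the concentration that reduced virus-induced cytopathogenicity by 50%.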

[4] = tested on: Respiratory syncytial virus; assay: Antiviral activity against Respiratory syncytial virus long infected in human HeLa cells assessed as reduction of virus-induced cytopathogenicity at 250 uM; assay type: functional, organism-based; procedure, shortened: as §1
[5] = tested on: MDCK; assay: Cytotoxicity against dog MDCK cells assessed as alteration of cell morphology up to 100 uM by microscopic analysis; assay type: cell-based, Canis lupus familiaris
Procedure, shortened: (§4)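 Uninfected host-cell cultures were exposed to compound and examined by microscopy. Cytotoxicity was expressed as the minimum cytotoxic concentration (MCC) causing a microscopically detectable alteration of normal cell morphology.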

[6] = tested on: Punta Toro virus; assay: Antiviral activity against Punta Toro virus infected in african green monkey Vero cells assessed as reduction of virus-induced cytopathogenicity at 250 uM; assay type: functional, organism-based; procedure, shortened: as §1
[7] = tested on: Mammalian orthoreovirus 1; assay: Antiviral activity against Reovirus 1 infected in african green monkey Vero cells assessed as reduction of virus-induced cytopathogenicity at 250 uM; assay type: functional, organism-based; procedure, shortened: as §1
[8] = tested on: Feline coronavirus; assay: Antiviral activity against Feline coronavirus infected in cat CRFK cells assessed as reduction of virus-induced cytopathogenicity at 250 uM; assay type: functional, organism-based
[9] = tested on: Influenza B virus; assay: Antiviral activity against Influenza B virus infected in dog MDCK cells assessed as reduction of virus-induced cytopathogenicity at 250 uM; assay type: functional, organism-based; procedure, shortened: as §3
[10] = tested on: Felid alphaherpesvirus 1; assay: Antiviral activity against Feline herpes virus infected in cat CRFK cells assessed as reduction of virus-induced cytopathogenicity at 250 uM; assay type: functional, organism-based
[11] = Cytotoxicity against cat CRFK cells assessed as alteration of cell morphology up to 100 uM by microscopic analysis; assay type: cell-based, Felis catus; procedure, shortened: as §4
[12] = tested on: Coxsackievirus B4; assay: Antiviral activity against Coxsackievirus B4 infected in african green monkey Vero cells assessed as reduction of virus-induced cytopathogenicity at 250 uM; assay type: functional, organism-based; procedure, shortened: as §1
[13] = tested on: CCRF-CEM; assay: Cytostatic activity against human CEM cells assessed as inhibition of cell proliferation after 72 hrs by Coulter counter analysis; assay type: functional, cell-based
Procedure, shortened: (§5)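 Each well received (5–7.5) × 10^4 tumor cells plus compound. L1210 cells grew 48 h and CEM and HeLa cells grew 72 h, at 37 °C in humidified CO2. Cells were then counted electronically, and IC50 was taken as the concentration inhibiting proliferation by 50%.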

[14] = tested on: Vesicular stomatitis virus; assay: Antiviral activity against Vesicular stomatitis virus infected in human HeLa cells assessed as reduction of virus-induced cytopathogenicity at 250 uM; assay type: functional, organism-based; procedure, shortened: as §3
[15] = tested on: Vesicular stomatitis virus; assay: Antiviral activity against Vesicular stomatitis virus infected in human HEL cells assessed as reduction of virus-induced cytopathogenicity at 250 uM; assay type: functional, organism-based; procedure, shortened: as §3
[16] = tested on: HeLa; assay: Cytotoxicity against human HeLa cells assessed as alteration of cell morphology up to 100 uM by microscopic analysis; assay type: cell-based; procedure, shortened: as §4
[17] = tested on: L1210; assay: Cytostatic activity against mouse L1210 cells assessed as inhibition of cell proliferation after 48 hrs by Coulter counter analysis; assay type: functional, cell-based; details: L1210, 48 h; procedure, shortened: as §5
[18] = tested on: Human immunodeficiency virus 2; assay: Antiviral activity against Human immunodeficiency virus 2 ROD infected in human CEM cells assessed as reduction of virus-induced giant cell formation at 250 uM after 4 to 5 days; assay type: functional, organism-based; details: CCRF-CEM; procedure, shortened: as §2
[19] = tested on: Influenza A virus; assay: Antiviral activity against Influenza A virus H3N2 infected in dog MDCK cells assessed as reduction of virus-induced cytopathogenicity at 250 uM; assay type: functional, organism-based; procedure, shortened: as §3
[20] = tested on: Human alphaherpesvirus 2; assay: Antiviral activity against Herpes simplex virus 2 G infected in human HEL cells assessed as reduction of virus-induced cytopathogenicity at 250 uM; assay type: functional, organism-based; details: strain G; procedure, shortened: as §1
[21] = tested on: Human alphaherpesvirus 1; assay: Antiviral activity against thymidine kinase-deficient, ACV-resistant Herpes simplex virus 1 KOS infected in human HEL cells assessed as reduction of virus-induced cytopathogenicity at 250 uM; assay type: functional, organism-based; procedure, shortened: as §3
[22] = tested on: Sindbis virus; assay: Antiviral activity against Sindbis virus infected in african green monkey Vero cells assessed as reduction of virus-induced cytopathogenicity at 250 uM; assay type: functional, organism-based; procedure, shortened: as §1
[23] = tested on: Vero; assay: Cytotoxicity against african green monkey Vero cells assessed as alteration of cell morphology up to 100 uM by microscopic analysis; assay type: cell-based; details: chlorocebus sabaeus; procedure, shortened: as §4
[24] = tested on: HeLa; assay: Cytostatic activity against human HeLa cells assessed as inhibition of cell proliferation after 72 hrs by Coulter counter analysis; assay type: functional, cell-based; procedure, shortened: as §5
[25] = tested on: Human alphaherpesvirus 1; assay: Antiviral activity against Herpes simplex virus 1 KOS infected in human HEL cells assessed as reduction of virus-induced cytopathogenicity at 250 uM; assay type: functional, organism-based; procedure, shortened: as §1
[26] = tested on: HEL; assay: Cytotoxicity against human HEL cells assessed as alteration of cell morphology up to 100 uM by microscopic analysis; assay type: cell-based; procedure, shortened: as §4

Structure (SMILES): CCOP(=O)(OCC)[C@H]1C[C@H](C(=O)Nc2ccccc2F)ON1C (mixture of isomers)
- inhibition [1]: inactive
- inhibition [2]: inactive
- inhibition [3]: inactive
- inhibition [4]: inactive
- Activity [5]: Non-toxic
- inhibition [6]: inactive
- inhibition [7]: inactive
- inhibition [8]: inactive
- inhibition [9]: inactive
- inhibition [10]: inactive
- Activity [11]: Non-toxic
- inhibition [12]: inactive
- IC50 [13]: > 250 µM
- inhibition [14]: inactive
- inhibition [15]: inactive
- Activity [16]: Non-toxic
- IC50 [17]: > 250 µM
- inhibition [18]: inactive
- inhibition [19]: inactive
- inhibition [20]: inactive
- inhibition [21]: inactive
- inhibition [22]: inactive
- Activity [23]: Non-toxic
- IC50 [24]: ≥ 250 µM
- inhibition [25]: inactive
- Activity [26]: Non-toxic

Structure (SMILES): CCOP(=O)(OCC)[C@H]1C[C@H](C(=O)Nc2cccc(F)c2)ON1C (mixture of isomers)
- inhibition [1]: inactive
- inhibition [2]: inactive
- inhibition [3]: inactive
- inhibition [4]: inactive
- Activity [5]: Non-toxic
- inhibition [6]: inactive
- inhibition [7]: inactive
- inhibition [8]: inactive
- inhibition [9]: inactive
- inhibition [10]: inactive
- Activity [11]: Non-toxic
- inhibition [12]: inactive
- IC50 [13]: > 250 µM
- inhibition [14]: inactive
- inhibition [15]: inactive
- Activity [16]: Non-toxic
- IC50 [17]: > 250 µM
- inhibition [18]: inactive
- inhibition [19]: inactive
- inhibition [20]: inactive
- inhibition [21]: inactive
- inhibition [22]: inactive
- Activity [23]: Non-toxic
- IC50 [24]: > 250 µM
- inhibition [25]: inactive
- Activity [26]: Non-toxic

Structure (SMILES): CCOP(=O)(OCC)[C@@H]1C[C@H](C(=O)Nc2cccc(F)c2)ON1C (mixture of isomers)
- inhibition [1]: inactive
- inhibition [2]: inactive
- inhibition [3]: inactive
- inhibition [4]: inactive
- Activity [5]: Non-toxic
- inhibition [6]: inactive
- inhibition [7]: inactive
- inhibition [8]: inactive
- inhibition [9]: inactive
- inhibition [10]: inactive
- Activity [11]: Non-toxic
- inhibition [12]: inactive
- IC50 [13]: ≥ 250 µM
- inhibition [14]: inactive
- inhibition [15]: inactive
- Activity [16]: Non-toxic
- IC50 [17]: 228 µM
- inhibition [18]: inactive
- inhibition [19]: inactive
- inhibition [20]: inactive
- inhibition [21]: inactive
- inhibition [22]: inactive
- Activity [23]: Non-toxic
- IC50 [24]: ≥ 250 µM
- inhibition [25]: inactive
- Activity [26]: Non-toxic

Structure (SMILES): CCOP(=O)(OCC)[C@H]1C[C@H](C(=O)Nc2cccc(Br)c2)ON1C (racemic)
- inhibition [1]: inactive
- inhibition [2]: inactive
- inhibition [3]: inactive
- inhibition [4]: inactive
- Activity [5]: Non-toxic
- inhibition [6]: inactive
- inhibition [7]: inactive
- inhibition [8]: inactive
- inhibition [9]: inactive
- inhibition [10]: inactive
- Activity [11]: Non-toxic
- inhibition [12]: inactive
- IC50 [13]: ≥ 250 µM
- inhibition [14]: inactive
- inhibition [15]: inactive
- Activity [16]: Non-toxic
- IC50 [17]: > 250 µM
- inhibition [18]: inactive
- inhibition [19]: inactive
- inhibition [20]: inactive
- inhibition [21]: inactive
- inhibition [22]: inactive
- Activity [23]: Non-toxic
- IC50 [24]: 180 µM
- inhibition [25]: inactive
- Activity [26]: Non-toxic

Structure (SMILES): CCOP(=O)(OCC)[C@@H]1C[C@H](C(=O)Nc2ccc(C(C)=O)cc2)ON1C (racemic)
- inhibition [1]: inactive
- inhibition [2]: inactive
- inhibition [3]: inactive
- inhibition [4]: inactive
- Activity [5]: Non-toxic
- inhibition [6]: inactive
- inhibition [7]: inactive
- inhibition [8]: inactive
- inhibition [9]: inactive
- inhibition [10]: inactive
- Activity [11]: Non-toxic
- inhibition [12]: inactive
- IC50 [13]: 227 µM
- inhibition [14]: inactive
- inhibition [15]: inactive
- Activity [16]: Non-toxic
- IC50 [17]: 150 µM
- inhibition [18]: inactive
- inhibition [19]: inactive
- inhibition [20]: inactive
- inhibition [21]: inactive
- inhibition [22]: inactive
- Activity [23]: Non-toxic
- IC50 [24]: 211 µM
- inhibition [25]: inactive
- Activity [26]: Non-toxic
